Compound activity deposited in PubChem by Johns Hopkins Ion Channel Center.
TRPC6 inh = blocks the mouse TRPC6 cation channel. Q61143. HEK293-TRPC6, membrane potential dye, ACh-evoked depolarization; stronger effect = lower value. B-score at 10 µM. 1.1% of 310,000 active;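 active = B-score under library mean minus 3 SD, initial fluorescence not abnormally high, positive integrated signal ratio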;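 note: B-score derived from integrated fluorescence ratio over the kinetic read; more negative B-score means stronger inhibition of depolarization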
TRPC6 act = activates the mouse TRPC6 cation channel | Q61143 | B-score at 10 µM | HEK293-TRPC6 membrane potential dye fluorescence; stronger effect = higher value | 0.13% of 310,000 active;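 active = B-score of the integrated fluorescence ratio above library mean plus 3 SD, and starting fluorescence ratio within library mean plus 5 SD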;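 note: higher score means more depolarization so channel activation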
TRPC4 block = blocks the mouse TRPC4 cation channel; Q9QUQ5; HEK293 TRPC4beta/mu-opioid, DAMGO-evoked Fluo4 calcium flux; stronger effect = lower value; B-score at 10 µM; 0.39% of 300,000 active; AID 2247;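 active = B-score over 3 SD under the library average, no early fluorescence shift, positive overall ratio signal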
Target sequence (Q9QUQ5 whole entry, looked up): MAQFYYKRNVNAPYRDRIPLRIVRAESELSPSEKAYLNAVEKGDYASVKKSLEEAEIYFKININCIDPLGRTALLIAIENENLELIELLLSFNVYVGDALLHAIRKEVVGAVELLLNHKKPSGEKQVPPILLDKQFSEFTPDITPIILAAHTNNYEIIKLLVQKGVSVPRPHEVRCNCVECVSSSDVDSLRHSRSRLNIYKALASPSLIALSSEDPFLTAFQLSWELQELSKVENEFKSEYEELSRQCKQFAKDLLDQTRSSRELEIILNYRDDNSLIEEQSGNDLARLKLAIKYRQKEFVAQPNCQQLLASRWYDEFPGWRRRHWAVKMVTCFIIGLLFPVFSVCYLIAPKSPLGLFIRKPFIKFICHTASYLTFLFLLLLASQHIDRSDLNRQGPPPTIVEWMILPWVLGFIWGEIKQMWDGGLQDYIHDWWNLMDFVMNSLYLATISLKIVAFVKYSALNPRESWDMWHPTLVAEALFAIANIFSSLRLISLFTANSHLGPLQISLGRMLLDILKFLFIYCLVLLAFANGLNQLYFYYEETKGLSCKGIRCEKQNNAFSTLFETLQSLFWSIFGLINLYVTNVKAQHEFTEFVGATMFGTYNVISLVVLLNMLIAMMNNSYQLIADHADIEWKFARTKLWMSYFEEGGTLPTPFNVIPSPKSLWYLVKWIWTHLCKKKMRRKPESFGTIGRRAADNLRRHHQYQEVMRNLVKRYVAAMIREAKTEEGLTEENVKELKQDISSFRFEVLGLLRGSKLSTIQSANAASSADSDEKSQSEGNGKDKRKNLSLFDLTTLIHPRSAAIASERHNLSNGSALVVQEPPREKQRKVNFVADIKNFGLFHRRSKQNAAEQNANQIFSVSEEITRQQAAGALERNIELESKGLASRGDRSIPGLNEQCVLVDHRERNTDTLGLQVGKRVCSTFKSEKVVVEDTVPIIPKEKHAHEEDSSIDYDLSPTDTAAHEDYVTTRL
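Material: HEK293 cells with stable TRPC4beta plus mu-opioid receptor expression; probe or stimulus: DAMGO in two steps, submaximal then maximal; technique: Fluo4 calcium fluorescence by kinetic imaging, 5 s 1 Hz baseline; measure: integrated fluorescence ratio relative to baseline, converted to per-well B score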
TRPC4 potent = allosterically enhances the mouse TRPC4 cation channel | Q9QUQ5 | HEK293 TRPC4beta/mu-opioid, DAMGO EC20, Fluo-4 Ca2+ flux; stronger effect = higher value | B-score at 10 µM | 0.42% of 310,000 active;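 active = B-score of calcium response area above 5 SD of library B-scores, with initial fluorescence ratio within 5 SD of library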
TRPC4 act = opens the mouse TRPC4 cation channel; B-score at 10 µM; HEK293 TRPC4beta/mu-opioid, Fluo4 calcium fluorescence; stronger effect = higher value; 0.49% of 310,000 active; AID 2237; Q9QUQ5;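 active = B-score above 5 SD of library B-scores, and initial fluorescence ratio not above library mean plus 5 SD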;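 note: positive B-score marks a calcium rise read as TRPC4 activation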
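System: HEK293 cells stably co-expressing mouse TRPC4beta and mu-opioid receptor; Schedule: Fluo4 dye loading 45 min at room temperature, 110 s recording; Detection: Fluo4 fluorescence, kinetic; Evaluation: B-scored integrated calcium fluorescence ratio; Controls: buffer (low) and maximal DAMGO (high).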
TRPC4 spec 2 = second selectivity test of TRPC6 inhibitors: effect on mouse TRPC4. shares compounds with TRPC6 inh. HEK293 TRPC4/MOR, membrane potential dye fluorescence; channel activated by saturating DAMGO dose. inhibition, % at 10 µM. 42% of 920 active;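 active = compounds whose fluorescence signal differed from control wells by over 3 SD, either direction, in both duplicate plates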
TRPC4 spec = tests whether TRPC6 inhibitors also affect mouse TRPC4 | shares compounds with TRPC6 inh | HEK293 TRPC4/mu-opioid, membrane potential fluorescence | activity change, negative = inhibition, % at 10 µM | 61% of 920 active | AID 2777;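 active = rise or fall in signal beyond 3 SD of buffer-only wells in both replicate plates, either sign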;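 note: integrated kinetic ratio of fluorescence range over baseline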
HEK293 MPD ctr 2-1 = second counter-screen for TRPC6 inhibitors: parental HEK293 cells; AID 2779; parental HEK293 membrane potential dye fluorescence; maximal acetylcholine challenge after compound addition; 31% of 920 active; signal change vs control, % at 10 µM; shares compounds with TRPC6 inh;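 active = membrane potential signal moving either way by over 3 SD of the maximum-effect control, in both duplicate plates, meaning non-specific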
HEK293 MPD ctr-1 = parental HEK293 nonspecific activity of TRPC6 inhibitors; shares compounds with TRPC6 inh; parental HEK293 membrane potential dye fluorescence; membrane potential signal change, % at 10 µM; 60% of 920 active; AID 2780;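 active = membrane potential signal shifting up or down by more than 3 SD of buffer-only wells, on both duplicate plates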
HEK293 MPD ctr-2 = checks TRPC6 modulator effects in parental HEK293 cells; shares compounds with TRPC6 inh; membrane potential dye fluorescence; membrane potential signal change, % at 10 µM; 51% of 2,400 active; AID 488924;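 active = membrane potential signal moves up or down beyond 5 SD from buffer-only wells, on both duplicate plates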
HEK293 MPD ctr 2-2 = second counter-screen for TRPC6 modulators: effect in parental HEK293 cells | 14% of 2,400 active | membrane potential dye fluorescence; after compound, maximal acetylcholine stimulation | inhibition, % at 10 µM | shares compounds with TRPC6 inh;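 active = membrane potential signal drops by more than 5 SD from the mean control signal, in both duplicate plates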
TRPC4 ctr mod = tests whether TRPC6 modulators also affect mouse TRPC4 | HEK293 TRPC4/mu-opioid, membrane potential fluorescence | percent change from control (negative = decrease, positive = increase), % at 10 µM | 69% of 2,400 active | shares compounds with TRPC6 inh;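 active = membrane potential signal moved up or down beyond 5 SD of buffer control wells, in both duplicate plates, actives on both sides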
TRPC4/MOR inh 2 = second selectivity test of TRPC6 modulators against mouse TRPC4; 55% of 2,400 active; shares compounds with TRPC6 inh; HEK293 TRPC4/mu-opioid, membrane potential dye fluorescence; stimulated with maximal-effect DAMGO; inhibition, % at 10 µM;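 active = drop in membrane potential signal beyond 5 SD of the control wells in both duplicate plates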;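 note: TRPC4 counter screen for TRPC6 hits run under conditions tuned for TRPC6 not TRPC4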
TRPC6 inh conf = mouse TRPC6 inhibitor confirmation | shares compounds with TRPC6 inh | AID 488960 | inhibition, % at 10 µM | HEK293-TRPC6, membrane potential dye, ACh-evoked depolarization | 43% of 3,300 active;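 active = fluorescence ratio falls more than 5 SD below the full-stimulation control mean, in both duplicate runs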;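 note: integrated fluorescence ratio of peak minus minimum over baseline after agonist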
TRPC6 act conf = confirmation of mouse TRPC6 activators; activation, % at 10 µM; HEK293-TRPC6 membrane potential dye fluorescence, FDSS; shares compounds with TRPC6 inh; 11% of 2,800 active;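 active = ratio signal rise beyond 5 SD above unstimulated control wells' mean, seen in both duplicate runs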
Large screens that a line does not name were inactive (follow-up assays come after a bar, where shown). This is a sample that favours compounds with a hit; in the whole collection about 2.3% have one here.

CCc1ccc2nc(N3CCC(C(=O)N4CCC5(CC4)OCCO5)CC3)sc2c1	none
Clc1ccc2sc(C3CCNCC3)nc2c1	TRPC6 inh -6.02, TRPC4 act 187 | HEK293 MPD ctr-2 inactive | HEK293 MPD ctr 2-2 inactive | TRPC4 ctr mod 47.0% | TRPC4/MOR inh 2 52.5% | TRPC6 inh conf inactive | TRPC6 act conf inactive
CCn1ccnc1CN1CCCC(C(=O)c2cccc(C(F)(F)F)c2)C1 (stereo not given)	TRPC6 inh -5.1 | HEK293 MPD ctr-2 inactive | HEK293 MPD ctr 2-2 inactive | TRPC4 ctr mod 8.0% | TRPC4/MOR inh 2 65% | TRPC6 inh conf 62%
COc1ccc(C(=O)C2CCCN(Cc3cccc(C)n3)C2)c(OC)c1 (stereo not given)	TRPC6 inh -6.4 | HEK293 MPD ctr-2 inactive | HEK293 MPD ctr 2-2 inactive | TRPC4 ctr mod 9.5% | TRPC4/MOR inh 2 inactive | TRPC6 inh conf inactive
COc1ccccc1CCNC1CCC(C(C)(C)C)CC1 (stereo not given)	TRPC6 inh -14, TRPC6 act 18 | HEK293 MPD ctr-2 673% | HEK293 MPD ctr 2-2 105% | TRPC4 ctr mod 156% | TRPC4/MOR inh 2 82% | TRPC6 inh conf 98% | TRPC6 act conf 178%
CN1CCC(N(C)c2ccc(C(N)=O)cc2[N+](=O)[O-])CC1	none
O=C(/C=C/c1c[nH]c2ccccc12)c1c(O)n(CCc2ccccc2)c(=O)[nH]c1=O	TRPC6 act 144 | HEK293 MPD ctr-2 active | HEK293 MPD ctr 2-2 inactive | TRPC4 ctr mod 392% | TRPC4/MOR inh 2 inactive | TRPC6 inh conf inactive | TRPC6 act conf 390%
C[N+]12CCC(CC1)C(=C(c1ccccc1)c1ccccc1)C2	TRPC6 inh -6.8 | TRPC4 spec 2 inactive | TRPC4 spec inactive | HEK293 MPD ctr 2-1 -12% | HEK293 MPD ctr-1 inactive | TRPC6 inh conf 81% | TRPC6 act conf inactive
O=C1CCCN1CC#CCN1CCCC1	TRPC6 inh -5.89 | HEK293 MPD ctr-2 inactive | HEK293 MPD ctr 2-2 inactive | TRPC4 ctr mod inactive | TRPC4/MOR inh 2 inactive | TRPC6 inh conf 49.0%
CC(C)OCCCNC(=O)c1c(N)n(CC2CCCO2)c2nc3ccccc3nc12 (stereo not given)	TRPC6 inh -5.04 | HEK293 MPD ctr-2 124.5% | HEK293 MPD ctr 2-2 inactive | TRPC4 ctr mod 23.0% | TRPC4/MOR inh 2 inactive | TRPC6 inh conf inactive
CCOC(=O)C1(CCc2ccccc2)CCN(Cc2cccc3c2OCO3)CC1	TRPC4 block -6
CCOC(=O)C(O)(c1ccc(N(CC)C(=O)COc2ccccc2)cc1)C(F)(F)F (stereo not given)	TRPC6 inh -5 | HEK293 MPD ctr-2 inactive | HEK293 MPD ctr 2-2 inactive | TRPC4 ctr mod inactive | TRPC4/MOR inh 2 inactive | TRPC6 inh conf inactive | TRPC6 act conf inactive
CC[N+]12CCC(CC1)C(=C(c1ccccc1)c1ccccc1)C2	TRPC6 inh -6.1 | HEK293 MPD ctr-2 inactive | HEK293 MPD ctr 2-2 69% | TRPC4 ctr mod inactive | TRPC4/MOR inh 2 inactive | TRPC6 inh conf 66% | TRPC6 act conf inactive
COc1cc2c(cc1OC)-c1c(OC)c(OC)cc3c1[C@H](C2)N(C)CC3	TRPC6 inh -7.72 | HEK293 MPD ctr-2 -411.5% | HEK293 MPD ctr 2-2 inactive | TRPC4 ctr mod -57.5% | TRPC4/MOR inh 2 38.0% | TRPC6 inh conf 45.0% | TRPC6 act conf inactive
C1CNC2NCCNC2N1 (stereo not given)	none
COc1ccccc1CC(=O)N1CCN(CCc2ccccc2)CC1	TRPC4 act 119
CCN1CCN(C(=O)Cc2ccccc2OC)CC1	TRPC4 act 79
COc1ccc(CNC(=O)CCC(=O)N2C[C@H]3C[C@H](C2)c2cccc(=O)n2C3)cc1	none
CCCNC(=O)c1c(N)n(CC2CCCO2)c2nc3ccccc3nc12 (stereo not given)	none
O=[N+]([O-])c1ccc(N2CCCC2)c(F)c1Br	none
CCOC(=O)C1=C(C)OC(N)=C(C#N)C12C(=O)N(C)c1ccccc12 (stereo not given)	none
CC(C)(C)c1ccc(C(=O)C2CCCN(C3CCC3)C2)cc1 (stereo not given)	TRPC4 act 57
O=C(CN1CCCC1)Nc1ccc(Cl)cc1C(=O)c1ccccc1	TRPC4 block -6
O=C1OC(c2ccc([N+](=O)[O-])cc2)=N/C1=C/N1CC2CC(C1)c1cccc(=O)n1C2 (stereo not given)	TRPC6 act 37, TRPC4 act 96 | HEK293 MPD ctr-2 272% | HEK293 MPD ctr 2-2 102% | TRPC4 ctr mod 57% | TRPC4/MOR inh 2 31% | TRPC6 act conf 124%
CN(C)C1(CNC(=O)Nc2ccc(Cl)c(Cl)c2)CCCCC1	TRPC4 act 91
CCc1nc(N2CCNCC2)c(C#N)c2c1CSC(C)(C)C2	none
CC1(C)CC(CCNCc2ccc3c(c2)OCO3)(Cc2ccccc2)CCO1 (stereo not given)	TRPC4 act 60
C[N+]12CCC(CC1)C(C(O)(c1ccccc1)c1cccs1)C2 (stereo not given)	TRPC6 inh -5.7 | HEK293 MPD ctr-2 inactive | HEK293 MPD ctr 2-2 inactive | TRPC4 ctr mod inactive | TRPC4/MOR inh 2 inactive | TRPC6 inh conf 55% | TRPC6 act conf inactive
CC(C)[N+](C)(CCC(C(N)=O)(c1ccccc1)c1ccccc1)C(C)C	TRPC6 inh -6.59 | HEK293 MPD ctr-2 inactive | HEK293 MPD ctr 2-2 101.0% | TRPC4 ctr mod inactive | TRPC4/MOR inh 2 inactive | TRPC6 inh conf 88.0% | TRPC6 act conf inactive
COc1ccc(-n2nc(C(=O)NCC(=O)N3CCC4(CC3)OCCO4)c3ccccc3c2=O)cc1OC	none
CN1CCN(c2c(F)cc([N+](=O)[O-])c(N)c2Br)CC1	none
CN1CCN(CCOC2c3ccccc3CSc3ccc(Cl)cc32)CC1 (stereo not given)	none
Cc1ccc(C2=NCC(=O)Nc3ccc(Br)cc32)cc1	none
Cc1cc(OCC(=O)NC(Cc2ccc(Cl)cc2)C(=O)O)c2c3c(c(=O)oc2c1)CCC3 (stereo not given)	none
